Measured values from publication PMC3312318 (Biochemistry, 2012).
Ends that are not written are not given here. Oregon Green 488 = Oregon Green 488 fluorophore

What was measured:
[1] = test system: PICK1 PDZ domain; settings: in words, ref [39], cited from earlier work
[2] = test system: PKCα; experiment: In vitro phosphorylation by PKCα; assay type: biochemical; settings: in words
How it was run: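 About 3 μg of purified untagged PICK1 variant was mixed with reaction buffer (Tris pH 7.5, MgCl2, CaCl2), PKC lipid activator, 10 ng PKCα and 2 μCi [γ-32P]ATP, then incubated 30 min at 30 °C. Reactions were stopped on ice with SDS loading buffer and run on SDS-PAGE. 32P and Coomassie bands were quantified, and the phosphorylation/protein density ratio was expressed relative to WT (100%). Mean ± SE, 3–5 experiments.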

[3] = test system: PKCα; experiment: In vitro phosphorylation by PKCα after preincubation with lipid vesicles; assay type: biochemical; settings: with vs without vesicles
How it was run: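 Purified untagged PICK1 (~3 μg) was preincubated 30 min on ice with 3 μg Folch fraction type I vesicles extruded to 100 nm, or without vesicles. It was then phosphorylated with 10 ng PKCα, PKC lipid activator, Mg2+/Ca2+ Tris reaction buffer (pH 7.5) and 2 μCi [γ-32P]ATP for 30 min at 30 °C. Read-out was 32P band density over Coomassie protein density.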

[4] = target: T1, PICK1 WT (protein interacting with C-kinase 1), rat (rat, UniProt Q9EP80 1-416); experiment: fluorescence polarisation
[5] = target: T2, PICK1 S77A, rat (rat, UniProt Q9EP80 1-416, S77A); experiment: fluorescence polarisation
[6] = target: T3, PICK1 S77D, rat (phosphomimic) (rat, UniProt Q9EP80 1-416, S77D); experiment: fluorescence polarisation
[7] = target: T1, PICK1 WT (protein interacting with …); experiment: fluorescence polarisation; remark: listed apart in the source
[8] = target: T2, PICK1 S77A, rat; experiment: fluorescence polarisation; remark: listed apart in the source
[9] = target: T3, PICK1 S77D, rat (phosphomimic); experiment: fluorescence polarisation; remark: listed apart in the source

T1 sequence (Q9EP80 whole entry): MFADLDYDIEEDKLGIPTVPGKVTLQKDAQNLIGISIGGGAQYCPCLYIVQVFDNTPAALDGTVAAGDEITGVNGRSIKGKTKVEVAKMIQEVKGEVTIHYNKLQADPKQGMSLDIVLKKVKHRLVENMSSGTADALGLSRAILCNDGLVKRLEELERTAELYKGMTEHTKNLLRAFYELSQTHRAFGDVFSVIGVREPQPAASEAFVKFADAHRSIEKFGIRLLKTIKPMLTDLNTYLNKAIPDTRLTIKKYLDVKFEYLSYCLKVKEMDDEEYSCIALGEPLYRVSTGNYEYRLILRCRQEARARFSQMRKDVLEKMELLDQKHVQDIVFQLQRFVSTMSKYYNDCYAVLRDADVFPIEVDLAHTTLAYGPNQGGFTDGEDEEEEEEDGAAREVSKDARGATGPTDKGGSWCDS
T3 sequence (Q9EP80 whole entry S77D): as the sequence (Q9EP80 whole entry) above, with S77D counted along it
T2 sequence (Q9EP80 whole entry S77A): as the sequence (Q9EP80 whole entry) above, with S77A counted along it

Row | Molecule | Ki [7] [µM] | Ki [8] [µM] | Ki [9] [µM] | further results
1 | EVRQFTLRHWLKD [DAT C13 V to D] | – | – | – | interaction with the PICK1 PDZ domain ([1]; last residue changed to aspartate): disrupts the interaction with the PICK1 PDZ domain
2 | PICK1 A87L: PICK1 mutant (A87L) that cannot accommodate a peptide in the PDZ binding pocket | – | – | – | PKCα phosphorylation compared with PICK1 WT ([2]; n=3-5): phosphorylated to the same level as WT
3 | OrG DAT C13: DAT C13 with an additional N-terminal cysteine residue coupled to the fluorophore Oregon Green 488 (C(Oregon Green 488)EVRQFTLRHWLKV) | – | – | – | affinity for the PICK1 PDZ domain [1]: highest affinity reported for the PICK1 PDZ domain
4 | PICK1 WT: purified rat PICK1, cleaved from GST with thrombin | – | – | – | PKCα in vitro phosphorylation ([2]; SDS-PAGE, 32P autoradiography, n=3): PICK1 is a substrate for PKCα; fold increase in phosphorylation on addition of lipid vesicles [3]: approximately 10 fold
5 | C(Oregon Green 488)EVRQFTLRHWLKV [OrG DAT C13 (DAT C13 with an additional N-terminal cysteine coupled to Oregon Green 488)] | – | – | – | binding result [4]: binds; binding result [5]: binds; binding result [6]: binds

The next lines start with results.

Row | Ki [7] [µM] | Ki [8] [µM] | Ki [9] [µM] | Molecule | further results
6 | 1.05 | 1.5 | 1.1 | EVRQFTLRHWLKV [DAT C13 (13 C-terminal residues of the human dopamine transporter)] | –
7 | 49 | 28 | 29 | NPQFVHPILQSAV [PKCα C13 (13 C-terminal residues of human protein kinase Cα)] | –
8 | 7.6 | 9.8 | 8.8 | EGYNVYGIESVKI [GluA2 C13 (13 C-terminal residues of human GluA2)] | –
